Results as given in ChEMBL document CHEMBL2040754, “Regioselective reaction: synthesis, characterization and pharmacological activity of some new Mannich and Schiff bases containing sydnone” (2012).

Assays:
Format in all cases: functional
Rattus norvegicus [1] = test: Antiinflammatory activity in Wistar albino rat assessed as reduction of carrageenan-induced paw edema at 20 mg/kg, po measured after 1 hr by plethysmometer; design: scale not given: the % may be the effect or the level left
Summary of the method: (§1)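 Rats 150e200 g dosed orally with test suspension 20 mg/kg, control given 1 mL of 1% carboxymethyl cellulose suspension. After 30 min, 0.1 mL of 1% carrageenan in normal saline injected subcutaneously into the sub-plantar region of the right hind paw. Paw volume read by plethysmometer at 0 h, 30, 60 and 120 min. Data as mean, one-way ANOVA then Dunnett's t-test.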

Rattus norvegicus [2] = test: Antiinflammatory activity in Wistar albino rat assessed as reduction of carrageenan-induced paw edema at 20 mg/kg, po measured after 2 hrs by plethysmometer; design: scale not given: the % may be the effect or the level left; summary of the method: as §1
Rattus norvegicus [3] = test: Analgesic activity in Wistar albino rat assessed as thermal-stimulus induced tail flick latency time at 20 mg/kg measured after 60 mins (reference value: 3.34 +/- 0.005 secs)
Rattus norvegicus [4] = test: Antiinflammatory activity in Wistar albino rat assessed as reduction of carrageenan-induced paw edema at 20 mg/kg, po measured after 30 mins by plethysmometer; design: scale not given: the % may be the effect or the level left; summary of the method: as §1
Rattus norvegicus [5] = test: Analgesic activity in Wistar albino rat assessed as thermal-stimulus induced tail flick latency time at 20 mg/kg measured after 30 mins (reference value: 3.23 +/- 0.005 secs)
Rattus norvegicus [6] = test: Analgesic activity in Wistar albino rat assessed as thermal-stimulus induced tail flick latency time at 20 mg/kg measured after 90 mins (reference value: 3.25 +/- 0.005 secs)

SMILES | Activity (Rattus norvegicus [1]) | Activity (Rattus norvegicus [2]) | Time (Rattus norvegicus [3]) | Activity (Rattus norvegicus [4]) | Time (Rattus norvegicus [5]) | Time (Rattus norvegicus [6])
COc1ccc(-[n+]2noc([O-])c2/C=N/n2c(C(C)c3ccc(CC(C)C)cc3)nn(CN3CCOCC3)c2=S)cc1 (centres undefined) | 57% | 65.8% | 5.92 s | 49% | 4.77 s | 6.82 s
Cc1ccc(-[n+]2noc([O-])c2/C=N/n2c(C(C)c3ccc(CC(C)C)cc3)nn(CN3CCOCC3)c2=S)cc1 (centres undefined) | 53% | 66.6% | 5.91 s | 41.9% | 5.15 s | 7.12 s
Cc1ccc(-[n+]2noc([O-])c2/C=N/n2c(C(C)c3ccc(CC(C)C)cc3)n[nH]c2=S)cc1 (centres undefined) | 46.9% | 55.4% | 6.11 s | 39.2% | 4.99 s | 6.92 s
CC(C)=CCN1CC[C@]2(C)c3cc(O)ccc3C[C@H]1[C@H]2C [(+)-PENTAZOCINE] | – | – | 6.95 s | – | 6.25 s | 7.45 s
COc1ccc(-[n+]2noc([O-])c2/C=N/n2c(C(C)c3ccc(CC(C)C)cc3)nn(CN3CCCCC3)c2=S)cc1 (centres undefined) | 48.6% | 56.2% | 5.55 s | 42.7% | 4.61 s | 6.26 s
CC(C)Cc1ccc(C(C)c2n[nH]c(=S)n2/N=C/c2c([O-])on[n+]2-c2ccccc2)cc1 (centres undefined) | 39.4% | 50.2% | 6.24 s | 32.9% | 5.76 s | 6.6 s
Cc1ccc(-[n+]2noc([O-])c2/C=N/n2c(C(C)c3ccc(CC(C)C)cc3)nn(CN3CCN(c4ccccc4)CC3)c2=S)cc1 (centres undefined) | 35.9% | 40.2% | 4.41 s | 31.5% | 4.15 s | 5.35 s
Cc1ccc(-[n+]2noc([O-])c2/C=N/n2c(C(C)c3ccc(CC(C)C)cc3)nn(CN3CCN(C)CC3)c2=S)cc1 (centres undefined) | 48.7% | 56.2% | 5.25 s | 36.5% | 4.52 s | 6.21 s
COc1ccc(-[n+]2noc([O-])c2/C=N/n2c(C(C)c3ccc(CC(C)C)cc3)n[nH]c2=S)cc1 (centres undefined) | 55.2% | 64% | 6.3 s | 48.6% | 5.41 s | 7.23 s
COc1ccc2c(c1)c(CC(=O)O)c(C)n2C(=O)c1ccc(Cl)cc1 [INDOMETHACIN] | 65.8% | 70.1% | – | 58.1% | – | –
CC(C)Cc1ccc(C(C)c2nn(CN3CCN(c4ccccc4)CC3)c(=S)n2/N=C/c2c([O-])on[n+]2-c2ccccc2)cc1 (centres undefined) | 34.2% | 38.5% | 5.03 s | 27.9% | 4.19 s | 6.05 s
CCN1CCN(Cn2nc(C(C)c3ccc(CC(C)C)cc3)n(/N=C/c3c([O-])on[n+]3-c3ccccc3)c2=S)CC1 (centres undefined) | 46.9% | 54.5% | 5.39 s | 38.7% | 4.4 s | 6.41 s
Cc1ccc(-[n+]2noc([O-])c2/C=N/n2c(C(C)c3ccc(CC(C)C)cc3)nn(CN3CCCCC3)c2=S)cc1 (centres undefined) | 46.9% | 54.1% | 4.31 s | 39.1% | 3.92 s | 5.1 s
CC(C)Cc1ccc(C(C)c2nn(CN3CCOCC3)c(=S)n2/N=C/c2c([O-])on[n+]2-c2ccccc2)cc1 (centres undefined) | 55.3% | 65.3% | 6.1 s | 43.7% | 4.92 s | 6.9 s
CC(C)Cc1ccc(C(C)c2nn(CN3CCCCC3)c(=S)n2/N=C/c2c([O-])on[n+]2-c2ccccc2)cc1 (centres undefined) | 56.1% | 67.9% | 5.73 s | 45% | 4.56 s | 6.8 s
